Assay results from ChEMBL document CHEMBL1145095, “New bivalent PKC ligands linked by a carbon spacer: enhancement in binding affinity” (J Med Chem, 2003).

What was measured:
[1] = target: T1, Protein kinase C delta type (Mus musculus, UniProt P28867); experiment: Tested for ability to displace […] phorbol 12,13- dibutyrate binding from recombinant murine Protein kinase C delta in presence of [Ca2+]
[2] = target: T1, Protein kinase C delta type; experiment: Tested for ability to displace […] phorbol 12,13- dibutyrate binding from recombinant C1b domain of murine Protein kinase C delta in presence of [Ca2+]
[3] = target: T2, Protein kinase C gamma type (Homo sapiens, UniProt P05129); experiment: Inhibition of human Protein kinase C gamma with [Ca2+]
In short: (§1)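 Ligand interaction with each PKC isozyme (α, δ, β1, γ or ε) was measured as competition by the nonradioactive ligand against [³H]PDBU binding to that isozyme, using an earlier published method. Affinities are expressed as Ki.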

[4] = target: T3, Protein kinase C delta type (Homo sapiens, UniProt Q05655); experiment: Inhibition of human Protein kinase C delta; in short: as §1
[5] = target: T4, Protein kinase C beta type (Homo sapiens, UniProt P05771); experiment: Binding affinity for human PKC beta-1; in short: as §1
[6] = target: T3, Protein kinase C delta type; experiment: Binding affinity for human Protein kinase C delta; in short: as §1
[7] = target: T5, Protein kinase C epsilon type (Homo sapiens, UniProt Q02156); experiment: Inhibition of human Protein kinase C epsilon; in short: as §1
T5 sequence (Q02156 whole entry): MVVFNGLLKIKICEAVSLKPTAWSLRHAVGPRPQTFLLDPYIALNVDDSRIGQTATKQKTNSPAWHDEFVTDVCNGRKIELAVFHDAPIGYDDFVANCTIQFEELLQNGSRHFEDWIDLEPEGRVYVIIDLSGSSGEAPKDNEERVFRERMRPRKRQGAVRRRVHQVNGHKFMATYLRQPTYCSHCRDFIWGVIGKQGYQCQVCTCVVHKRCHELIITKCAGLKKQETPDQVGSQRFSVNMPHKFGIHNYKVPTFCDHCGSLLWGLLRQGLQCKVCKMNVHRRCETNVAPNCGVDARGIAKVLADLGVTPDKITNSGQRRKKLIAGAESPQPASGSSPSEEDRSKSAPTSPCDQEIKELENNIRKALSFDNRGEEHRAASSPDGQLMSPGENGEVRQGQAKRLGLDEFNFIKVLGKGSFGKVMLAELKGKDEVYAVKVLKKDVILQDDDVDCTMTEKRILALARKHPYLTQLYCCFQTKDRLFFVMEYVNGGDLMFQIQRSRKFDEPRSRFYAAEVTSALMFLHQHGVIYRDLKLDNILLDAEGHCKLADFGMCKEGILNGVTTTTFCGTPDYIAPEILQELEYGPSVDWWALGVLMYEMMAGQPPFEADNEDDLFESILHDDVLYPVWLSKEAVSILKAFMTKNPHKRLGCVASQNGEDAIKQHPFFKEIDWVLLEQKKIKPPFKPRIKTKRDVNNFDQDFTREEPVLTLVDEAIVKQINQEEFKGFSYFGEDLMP

[8] = target: T2, Protein kinase C gamma type; experiment: Binding affinity for human Protein kinase C gamma with [Ca2+]; in short: as §1
[9] = target: T4, Protein kinase C beta type; experiment: Inhibition of human PKC beta-1; in short: as §1
[10] = target: T5, Protein kinase C epsilon type; experiment: Binding affinity for human Protein kinase C epsilon; in short: as §1

T1 sequence (P28867 whole entry, the tested form may be a part): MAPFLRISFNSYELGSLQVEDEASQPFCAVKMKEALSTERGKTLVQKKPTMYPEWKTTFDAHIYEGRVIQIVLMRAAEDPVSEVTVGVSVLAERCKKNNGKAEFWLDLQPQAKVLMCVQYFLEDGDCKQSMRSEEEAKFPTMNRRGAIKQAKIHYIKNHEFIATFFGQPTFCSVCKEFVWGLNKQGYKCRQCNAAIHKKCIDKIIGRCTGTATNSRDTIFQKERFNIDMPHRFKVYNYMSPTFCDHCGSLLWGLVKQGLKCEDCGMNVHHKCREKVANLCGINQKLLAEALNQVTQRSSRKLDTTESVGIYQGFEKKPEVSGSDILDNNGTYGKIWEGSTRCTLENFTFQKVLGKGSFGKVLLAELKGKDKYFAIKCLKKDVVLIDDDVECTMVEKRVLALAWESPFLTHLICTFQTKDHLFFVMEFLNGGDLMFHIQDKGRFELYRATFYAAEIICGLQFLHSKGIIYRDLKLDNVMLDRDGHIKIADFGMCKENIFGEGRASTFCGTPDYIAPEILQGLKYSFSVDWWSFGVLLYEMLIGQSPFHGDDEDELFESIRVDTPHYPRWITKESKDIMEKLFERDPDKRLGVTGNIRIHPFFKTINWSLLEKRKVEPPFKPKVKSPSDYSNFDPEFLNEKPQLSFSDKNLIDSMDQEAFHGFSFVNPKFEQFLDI
T3 sequence (Q05655 whole entry): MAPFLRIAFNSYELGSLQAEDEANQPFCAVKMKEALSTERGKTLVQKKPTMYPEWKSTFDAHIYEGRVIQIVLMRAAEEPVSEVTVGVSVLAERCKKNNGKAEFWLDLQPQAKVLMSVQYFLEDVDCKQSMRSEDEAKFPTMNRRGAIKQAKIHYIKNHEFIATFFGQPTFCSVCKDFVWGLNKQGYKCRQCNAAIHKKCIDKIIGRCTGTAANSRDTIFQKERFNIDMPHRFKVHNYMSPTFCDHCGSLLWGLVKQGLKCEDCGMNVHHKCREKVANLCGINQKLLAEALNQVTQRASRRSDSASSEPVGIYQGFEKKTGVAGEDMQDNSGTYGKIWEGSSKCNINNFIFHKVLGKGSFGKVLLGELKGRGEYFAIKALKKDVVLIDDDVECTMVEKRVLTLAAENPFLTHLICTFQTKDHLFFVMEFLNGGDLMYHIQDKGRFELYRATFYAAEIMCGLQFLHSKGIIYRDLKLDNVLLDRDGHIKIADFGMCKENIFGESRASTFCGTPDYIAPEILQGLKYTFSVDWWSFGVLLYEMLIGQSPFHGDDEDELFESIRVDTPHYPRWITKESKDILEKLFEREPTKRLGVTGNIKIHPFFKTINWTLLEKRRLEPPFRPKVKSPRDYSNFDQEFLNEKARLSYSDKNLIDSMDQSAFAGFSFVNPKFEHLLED
T4 sequence (P05771 whole entry): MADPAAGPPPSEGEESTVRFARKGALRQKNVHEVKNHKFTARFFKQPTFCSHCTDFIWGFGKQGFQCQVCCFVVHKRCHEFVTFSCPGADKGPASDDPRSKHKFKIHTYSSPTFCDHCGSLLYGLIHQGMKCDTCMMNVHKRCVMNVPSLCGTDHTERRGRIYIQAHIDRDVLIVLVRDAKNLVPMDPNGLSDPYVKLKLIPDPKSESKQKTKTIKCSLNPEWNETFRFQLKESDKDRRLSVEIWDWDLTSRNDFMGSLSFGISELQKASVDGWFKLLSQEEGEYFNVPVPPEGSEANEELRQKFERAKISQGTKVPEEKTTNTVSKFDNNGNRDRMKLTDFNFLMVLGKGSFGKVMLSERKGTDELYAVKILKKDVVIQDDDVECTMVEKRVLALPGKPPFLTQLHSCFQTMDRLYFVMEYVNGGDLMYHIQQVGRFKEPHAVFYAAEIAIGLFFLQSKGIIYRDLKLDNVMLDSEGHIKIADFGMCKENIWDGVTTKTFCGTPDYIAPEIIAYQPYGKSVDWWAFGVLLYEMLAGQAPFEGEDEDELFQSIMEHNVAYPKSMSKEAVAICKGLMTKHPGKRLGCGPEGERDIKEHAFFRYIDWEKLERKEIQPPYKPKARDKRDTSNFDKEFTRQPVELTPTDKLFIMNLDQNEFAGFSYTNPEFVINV

SMILES	Ki [1]	Ki [2]	also measured
CC(C)[C@H]1C(=O)N[C@H](CO)Cc2cc(NC(=O)CCCCCCCCC(=O)Nc3ccc4c(c3)N(C)[C@@H](C(C)C)C(=O)N[C@H](CO)C4)ccc2N1C	5.75 nM	1.27 nM	–
CC(C)[C@H]1C(=O)N[C@H](CO)Cc2cc(NC(=O)CCCCCCCCCCCCCCCCCCCCC(=O)Nc3ccc4c(c3)N(C)[C@@H](C(C)C)C(=O)N[C@H](CO)C4)ccc2N1C	0.38 nM	0.11 nM	–
CC(C)[C@H]1C(=O)N[C@H](CO)Cc2cc(NC(=O)CCCCCCCCCCC(=O)Nc3ccc4c(c3)N(C)[C@@H](C(C)C)C(=O)N[C@H](CO)C4)ccc2N1C	1.31 nM	0.48 nM	–
CC(C)[C@H]1C(=O)N[C@H](CO)C1c1ccc(OC(=O)CCCCCCCCCCC(=O)Oc2ccc([C@H]3[C@@H](C(C)C)C(=O)N[C@@H]3CO)c3ccccc23)c2ccccc12 (stereo not given in full)	44.8 nM	–	–
CC(C)[C@H]1C(=O)N[C@H](CO)Cc2cc(NC(=O)CCCCCCC(=O)Nc3ccc4c(c3)N(C)[C@@H](C(C)C)C(=O)N[C@H](CO)C4)ccc2N1C	170 nM	30.6 nM	–
CC(C)[C@H]1C(=O)N[C@H](CO)Cc2cc(NC(=O)CCCCCCCCC(=O)Nc3ccc(O)c4ccccc34)ccc2N1C	21.6 nM	4.4 nM	–
CC(C)[C@H]1C(=O)N[C@H](CO)Cc2cc(NC(=O)CCCCCCCCCCCCCCC(=O)Nc3ccc4c(c3)N(C)[C@@H](C(C)C)C(=O)N[C@H](CO)C4)ccc2N1C	0.36 nM	0.14 nM	–
CC(C)[C@H]1C(=O)N[C@H](CO)Cc2cc(NC(=O)CCCCC(=O)Nc3ccc4c(c3)N(C)[C@@H](C(C)C)C(=O)N[C@H](CO)C4)ccc2N1C	67.8 nM	16.8 nM	–
CC(C)[C@H]1C(=O)N[C@H](CO)Cc2cc(NC(=O)CCCCCCCCCCCCC(=O)Nc3ccc4c(c3)N(C)[C@@H](C(C)C)C(=O)N[C@H](CO)C4)ccc2N1C	0.78 nM	0.33 nM	Ki [3]: 1.5 nM; Ki [4]: 2.12 nM; Kd [5]: 0.19 nM; Kd [6]: 1 nM; Ki [7]: 0.55 nM; Kd [8]: 0.16 nM; Ki [9]: 1.42 nM; Kd [10]: 0.37 nM
